≈ marks a conversion by molar mass, not a printed value.
What follows are compounds tested on Mycobacterium tuberculosis (assay: Antimycobacterial activity against multi-drug-resistant Mycobacterium tuberculosis by agar dilution method).
Type: functional
How it was run: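 MIC was determined by agar dilution, in duplicate.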

Row | SMILES | MIC
1 | NNC(=O)c1ccncc1 [ISONIAZID] | 45.6 µM (≈ 6.25 µg/mL)
2 | CC(C)(C)n1cc(C(=O)O)c(=O)c2cc([N+](=O)[O-])c(N3CCC(N4CCCCC4)CC3)nc21 | 1.7 µM (≈ 0.778 µg/mL)
3 | O=C(O)c1cn(C2CC2)c2nc(N3CCC(n4c(=O)[nH]c5cc(Cl)ccc54)CC3)c([N+](=O)[O-])cc2c1=O | 0.74 µM (≈ 0.388 µg/mL)
4 | CC(C)(C)NC(=O)C1c2ccccc2CCN1c1nc2c(cc1[N+](=O)[O-])c(=O)c(C(=O)O)cn2-c1ccc(F)cc1 (stereo not drawn) | 1.39 µM (≈ 0.778 µg/mL)
5 | CCN(CC)C(=O)C1CCCN(c2nc3c(cc2[N+](=O)[O-])c(=O)c(C(=O)O)cn3-c2ccc(F)cc2)C1 (stereo not drawn) | 1.52 µM (≈ 0.777 µg/mL)
6 | CC(C)(C)n1cc(C(=O)O)c(=O)c2cc([N+](=O)[O-])c(N3CCSCC3)nc21 | 0.48 µM (≈ 0.188 µg/mL)
7 | CC1CN(c2nc3c(cc2[N+](=O)[O-])c(=O)c(C(=O)O)cn3-c2ccc(F)cc2)CC(C)O1 (stereo not drawn) | 0.43 µM (≈ 0.19 µg/mL)
8 | CC1(C)COCN1c1nc2c(cc1[N+](=O)[O-])c(=O)c(C(=O)O)cn2C(C)(C)C | 0.1 µM (≈ 0.039 µg/mL)
9 | CC(C)(C)n1cc(C(=O)O)c(=O)c2cc([N+](=O)[O-])c(N3CCC4(CC3)OCCO4)nc21 | 0.44 µM (≈ 0.19 µg/mL)
10 | CC(C)(C)n1cc(C(=O)O)c(=O)c2cc([N+](=O)[O-])c(N3CCN(C(=O)C4COc5ccccc5O4)CC3)nc21 (stereo not drawn) | 2.9 µM (≈ 1.56 µg/mL)
11 | CC(C)(C)n1cc(C(=O)O)c(=O)c2cc([N+](=O)[O-])c(N3CCC(n4c(=O)[nH]c5cc(Cl)ccc54)CC3)nc21 | 2.88 µM (≈ 1.56 µg/mL)
12 | O=C(O)c1cn(-c2ccc(F)cc2)c2nc(N3CCN(C(c4ccccc4)c4ccc(Cl)cc4)CC3)c([N+](=O)[O-])cc2c1=O (stereo not drawn) | 0.31 µM (≈ 0.19 µg/mL)
13 | CC1CN(c2nc3c(cc2[N+](=O)[O-])c(=O)c(C(=O)O)cn3C2CC2)CC(C)O1 (stereo not drawn) | 4.02 µM (≈ 1.56 µg/mL)
14 | CC(C)(C)n1cc(C(=O)O)c(=O)c2cc([N+](=O)[O-])c(N3CCN(Cc4ccc5c(c4)OCO5)CC3)nc21 | 3.06 µM (≈ 1.56 µg/mL)
15 | O=C(O)c1cn(-c2ccc(F)cc2)c2nc(N3CCN(C(=O)c4ccco4)CC3)c([N+](=O)[O-])cc2c1=O | 1.54 µM (≈ 0.781 µg/mL)
16 | CC(C)(C)n1cc(C(=O)O)c(=O)c2cc([N+](=O)[O-])c(N3CCC(O)(c4ccc(Cl)cc4)CC3)nc21 | 1.56 µM (≈ 0.781 µg/mL)
17 | O=C(O)c1cn(-c2ccc(F)cc2)c2nc(N3CCC(O)(c4ccc(Cl)cc4)CC3)c([N+](=O)[O-])cc2c1=O | 0.72 µM (≈ 0.388 µg/mL)

Row | SMILES | MIC
18 | O=C(O)c1cn(C2CC2)c2nc(N3CCN(C(=O)c4ccco4)CC3)c([N+](=O)[O-])cc2c1=O | 3.44 µM (≈ 1.56 µg/mL)
19 | CC(C)(C)NC(=O)C1c2ccccc2CCN1c1nc2c(cc1[N+](=O)[O-])c(=O)c(C(=O)O)cn2C(C)(C)C (stereo not drawn) | 1.49 µM (≈ 0.777 µg/mL)
20 | O=C(O)c1cn(-c2ccc(F)cc2)c2nc(N3CCSCC3)c([N+](=O)[O-])cc2c1=O | 0.91 µM (≈ 0.392 µg/mL)
21 | O=C(O)c1cn2c(n1)CN(c1nc3c(cc1[N+](=O)[O-])c(=O)c(C(=O)O)cn3C1CC1)CC2 | 1.77 µM (≈ 0.779 µg/mL)
22 | O=C(O)c1cn(-c2ccc(F)cc2)c2nc(N3CCC(N4CCCCC4)CC3)c([N+](=O)[O-])cc2c1=O | 1.57 µM (≈ 0.778 µg/mL)
23 | O=C(O)c1cn(C2CC2)c2nc(N3CCN(Cc4ccc5c(c4)OCO5)CC3)c([N+](=O)[O-])cc2c1=O | 1.58 µM (≈ 0.78 µg/mL)
24 | CC(C)(C)NC(=O)C1c2ccccc2CCN1c1nc2c(cc1[N+](=O)[O-])c(=O)c(C(=O)O)cn2C1CC1 (stereo not drawn) | 6.19 µM (≈ 3.13 µg/mL)
25 | O=C(O)c1cn2c(n1)CN(c1nc3c(cc1[N+](=O)[O-])c(=O)c(C(=O)O)cn3-c1ccc(F)cc1)CC2 | 0.38 µM (≈ 0.188 µg/mL)
26 | O=C(O)c1cn(-c2ccc(F)cc2)c2nc(N3CCC(n4c(=O)[nH]c5cc(Cl)ccc54)CC3)c([N+](=O)[O-])cc2c1=O | 0.62 µM (≈ 0.359 µg/mL)
27 | O=C(O)c1cn(C2CC2)c2nc(N3CCN(C(=O)C4COc5ccccc5O4)CC3)c([N+](=O)[O-])cc2c1=O (stereo not drawn) | 1.49 µM (≈ 0.777 µg/mL)
28 | CN1CCN(c2nc3c(cc2[N+](=O)[O-])c(=O)c(C(=O)O)cn3-c2ccc(F)cc2)CC1c1ccccc1 (stereo not drawn) | 0.18 µM (≈ 0.0906 µg/mL)
29 | CC(C)(C)n1cc(C(=O)O)c(=O)c2cc([N+](=O)[O-])c(N3CCN(C(=O)c4ccco4)CC3)nc21 | 3.32 µM (≈ 1.56 µg/mL)
30 | COc1c(N2CCNC(C)C2)c(F)cc2c(=O)c(C(=O)O)cn(C3CC3)c12 (stereo not drawn) [GATIFLOXACIN] | 8.34 µM (≈ 3.13 µg/mL)
31 | CN1CCN(c2nc3c(cc2[N+](=O)[O-])c(=O)c(C(=O)O)cn3C(C)(C)C)CC1c1ccccc1 (stereo not drawn) | 0.84 µM (≈ 0.391 µg/mL)
32 | COc1ccc(CC2C3=C(CCCC3)CCN2c2nc3c(cc2[N+](=O)[O-])c(=O)c(C(=O)O)cn3C2CC2)cc1 (stereo not drawn) | 0.74 µM (≈ 0.393 µg/mL)
33 | CC(C)(C)n1cc(C(=O)O)c(=O)c2cc([N+](=O)[O-])c(N3CCn4cc(C(=O)O)nc4C3)nc21 | 0.42 µM (≈ 0.192 µg/mL)
